The source of these data is ChEMBL document CHEMBL1949585, “Design, synthesis and evaluation of telomerase inhibitory, hTERT repressing, and anti-proliferation activities of symmetrical 1,8-disubstituted amidoanthraquinones” (Eur J Med Chem, 2012).

Assay [1] in a line: Cytotoxicity against human H1299 cells assessed as cell growth at 1 uM after 48 hrs by MTT assay. It counts as functional. The settings on record: NCI-H1299, 48 h, read-out: Activity. The method in brief:
(§1)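 H1299 non-small lung cancer cells were grown in RPMI 1640 with 10% FBS and penicillin/streptomycin at 37 °C in 5% CO2. About 2×10³ cells were seeded per well and held 24 h, then washed with PBS and given fresh medium. Compound, freshly dissolved in DMSO and diluted in complete medium, was added for 48 h. MTT was read at 550 nm after SDS/DMF lysis at 37 °C for 16 h. Values are from three experiments, untreated = 100%, ±SD.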
Background: Tetrazolium assays rely on reduction of a dye to a coloured formazan, in cell work by metabolically active cells.

Assay [2] can be described thus: Cytotoxicity against human H1299 cells assessed as cell growth at 10 uM after 48 hrs by MTT assay. The class given is functional. Conditions: NCI-H1299, 48 h, read-out: Activity. An outline of the steps: as §1
Assay [3] can be described thus: Cytotoxicity against human H1299 cells assessed as cell growth at 100 uM after 48 hrs by MTT assay. The settings on record: NCI-H1299, 48 h, read-out: Activity. The class given is functional. The method in brief: as §1
Assay [4] is described as follows: Inhibition of human TERT expression in H1299 cells at 1 uM after 24 hrs by secreted alkaline phosphatase reporter gene assay relative to control; values are per cent of control. The settings on record: NCI-H1299. For orientation: A reporter such as luciferase makes a cellular process visible.
A short description of assay [5]: Inhibition of human TERT expression in H1299 cells at 10 uM after 24 hrs by secreted alkaline phosphatase reporter gene assay relative to control; values are per cent of control. The settings on record: NCI-H1299.
Assay [6] can be described thus: Inhibition of human TERT expression in H1299 cells at 100 uM after 24 hrs by secreted alkaline phosphatase reporter gene assay relative to control; values are per cent of control. The settings on record: NCI-H1299.

Consider `COC(=O)[C@H](NCC(=O)Nc1cccc2c1C(=O)c1c(NC(=O)CN[C@@H](C(=O)OC)C(C)C)cccc1C2=O)C(C)C`, for which, in assay [1], the growth at 1 µM was 88%. In assay [2], the growth at 10 µM came out at 80%. Also, in assay [3], the growth at 100 µM worked out at 58%. The results for the level, % of control in assay [4], in assay [5] and in assay [6] were 91%, 95% and 45%, respectively.
As for `COC(=O)[C@H](COC(C)(C)C)NCC(=O)Nc1cccc2c1C(=O)c1c(NC(=O)CN[C@@H](COC(C)(C)C)C(=O)OC)cccc1C2=O`, the growth at 1 µM in assay [1] turned out to be 127%. Further, the growth at 10 µM in assay [2] worked out at 128%. The growth at 100 µM in assay [3] is 91%. Also, the level, % of control was 98% in assay [4], 94% in assay [5] and 98% in assay [6].
For `CCCN(C)CC(=O)Nc1cccc2c1C(=O)c1c(NC(=O)CN(C)CCC)cccc1C2=O`, the growth at 1 µM in assay [1] amounted to 108%. In assay [2], the growth at 10 µM is 108%. The growth at 100 µM in assay [3] is 97%. For the same compound, the level, % of control in assay [4] was 85%; in assay [5], 87%; in assay [6], 45%.
For `COC(=O)[C@H](CC(C)C)NCC(=O)Nc1cccc2c1C(=O)c1c(NC(=O)CN[C@@H](CC(C)C)C(=O)OC)cccc1C2=O`, the growth at 1 µM in assay [1] stood at 112%. The growth at 10 µM in assay [2] was 102%. In addition, the growth at 100 µM in assay [3] was determined as 96%. Besides, the level, % of control in assay [4] was found to be 101%; in assay [5], 101%; in assay [6], 88%.
Consider `COC(=O)[C@H](C)NCC(=O)Nc1cccc2c1C(=O)c1c(NC(=O)CN[C@@H](C)C(=O)OC)cccc1C2=O`, for which the growth at 1 µM in assay [1] worked out at 98%. Also, in assay [2], the growth at 10 µM came to 104%. Further, the growth at 100 µM in assay [3] was found to be 96%. Besides, the level, % of control is 99% in assay [4], 93% in assay [5] and 67% in assay [6].
For the compound `CCNCC(=O)Nc1cccc2c1C(=O)c1c(NC(=O)CNCC)cccc1C2=O`, the growth at 1 µM in assay [1] was determined as 106%. In addition, in assay [2], the growth at 10 µM turned out to be 87%. Further, the growth at 100 µM in assay [3] was found to be 17%. For the same compound, the results for the level, % of control in assay [4], in assay [5] and in assay [6] were 103%, 92% and 2%, respectively.
Consider `CC(C)(C)OC(=O)NCCNCCC(=O)Nc1cccc2c1C(=O)c1c(NC(=O)CCNCCNC(=O)OC(C)(C)C)cccc1C2=O`, for which the growth at 1 µM in assay [1] amounted to 82%. Further, the growth at 10 µM in assay [2] is 78%. For the same compound, the growth at 100 µM in assay [3] worked out at 11%. Also, the level, % of control in assay [4] is 100%; in assay [5], 84%; in assay [6] it was 33%.
Regarding `CCN(CC)CCC(=O)Nc1cccc2c1C(=O)c1c(NC(=O)CCN(CC)CC)cccc1C2=O`, in assay [1], the growth at 1 µM was 97%. The growth at 10 µM in assay [2] was found to be 30%. The growth at 100 µM in assay [3] amounted to 4%. Besides, the level, % of control in assay [4] is 99%; in assay [5] it was 35%; in assay [6] it was 0%.
Consider `COC(=O)[C@H](CCSC)NCC(=O)Nc1cccc2c1C(=O)c1c(NC(=O)CN[C@@H](CCSC)C(=O)OC)cccc1C2=O`, for which, in assay [1], the growth at 1 µM turned out to be 99%. For the same compound, the growth at 10 µM in assay [2] turned out to be 78%. Besides, the growth at 100 µM in assay [3] worked out at 60%. In addition, the level, % of control amounted to 105% in assay [4], 94% in assay [5] and 24% in assay [6].
On to `COC(=O)[C@@H](C)NCC(=O)Nc1cccc2c1C(=O)c1c(NC(=O)CN[C@H](C)C(=O)OC)cccc1C2=O`, for which the growth at 1 µM in assay [1] is 56%. Besides, the growth at 10 µM in assay [2] was determined as 50%. For the same compound, in assay [3], the growth at 100 µM came out at 10%. Also, the results for the level, % of control in assay [4], in assay [5] and in assay [6] were 83%, 74% and 66%, respectively.
As for `CCCN(CCC)CC(=O)Nc1cccc2c1C(=O)c1c(NC(=O)CN(CCC)CCC)cccc1C2=O`, the growth at 1 µM in assay [1] turned out to be 90%. In assay [2], the growth at 10 µM stood at 76%. Moreover, in assay [3], the growth at 100 µM was found to be 66%. Besides, the level, % of control is 105% in assay [4], 101% in assay [5] and 94% in assay [6].
In the case of `CC(C)NCC(=O)Nc1cccc2c1C(=O)c1c(NC(=O)CNC(C)C)cccc1C2=O`, the growth at 1 µM in assay [1] turned out to be 89%. Besides, the growth at 10 µM in assay [2] came out at 86%. Besides, the growth at 100 µM in assay [3] amounted to 14%. The level, % of control in assay [4] was 103%; in assay [5], 101%; in assay [6], 35%.
For the compound `CNCCC(=O)Nc1cccc2c1C(=O)c1c(NC(=O)CCNC)cccc1C2=O`, the growth at 1 µM in assay [1] worked out at 117%. Moreover, the growth at 10 µM in assay [2] stood at 107%. Besides, the growth at 100 µM in assay [3] amounted to 33%. Also, the level, % of control in assay [4] amounted to 101%; in assay [5], 97%; in assay [6], 22%.
As to `COc1cccc2c1C(=O)c1c(O)c3c(c(O)c1C2=O)C[C@@](O)(C(=O)CO)C[C@@H]3O[C@H]1C[C@H](N)[C@H](O)[C@H](C)O1` [DOXORUBICIN], the growth at 1 µM in assay [1] was determined as 17%. Moreover, the growth at 10 µM in assay [2] was 0%. For the same compound, in assay [3], the growth at 100 µM turned out to be 0%. The level, % of control in assay [4] turned out to be 33%; in assay [5], 13%; in assay [6], 5%.
With `CN(C)CCC(=O)Nc1cccc2c1C(=O)c1c(NC(=O)CCN(C)C)cccc1C2=O`, the growth at 1 µM in assay [1] was 93%. Further, the growth at 10 µM in assay [2] is 24%. For the same compound, in assay [3], the growth at 100 µM turned out to be 11%. The level, % of control in assay [4] came to 87%; in assay [5], 20%; in assay [6], 0%.
Turning to `O=C(CNCc1cccc(C(F)(F)F)c1)Nc1cccc2c1C(=O)c1c(NC(=O)CNCc3cccc(C(F)(F)F)c3)cccc1C2=O`, the growth at 1 µM in assay [1] is 97%. For the same compound, the growth at 10 µM in assay [2] stood at 93%. The growth at 100 µM in assay [3] amounted to 93%. The level, % of control in assay [4] is 75%; in assay [5], 84%; in assay [6] it was 33%.
Consider `CCCN(CCC)CCC(=O)Nc1cccc2c1C(=O)c1c(NC(=O)CCN(CCC)CCC)cccc1C2=O`, for which the growth at 1 µM in assay [1] is 94%. Also, the growth at 10 µM in assay [2] was 99%. Besides, in assay [3], the growth at 100 µM was found to be 22%. In addition, the level, % of control in assay [4] came out at 100%; in assay [5], 100%; in assay [6], 4%.
For the compound `CN(C)CC(=O)Nc1cccc2c1C(=O)c1c(NC(=O)CN(C)C)cccc1C2=O`, the growth at 1 µM in assay [1] came out at 72%. Besides, in assay [2], the growth at 10 µM came to 61%. For the same compound, the growth at 100 µM in assay [3] is 57%. For the same compound, the level, % of control in assay [4] worked out at 93%; in assay [5], 96%; in assay [6] it was 84%.
For `COC(=O)[C@@H](NCC(=O)Nc1cccc2c1C(=O)c1c(NC(=O)CN[C@H](C(=O)OC)C(C)C)cccc1C2=O)C(C)C`, the growth at 1 µM in assay [1] was found to be 99%. Also, the growth at 10 µM in assay [2] amounted to 90%. The growth at 100 µM in assay [3] is 86%. Also, the level, % of control in assay [4] stood at 100%; in assay [5], 49%; in assay [6], 0%.
In the case of `COC(=O)CN(C)CC(=O)Nc1cccc2c1C(=O)c1c(NC(=O)CN(C)CC(=O)OC)cccc1C2=O`, the growth at 1 µM in assay [1] amounted to 71%. The growth at 10 µM in assay [2] was found to be 88%. The growth at 100 µM in assay [3] was found to be 46%. For the same compound, the level, % of control was 106% in assay [4], 95% in assay [5] and 73% in assay [6].
With `CCN(C)CC(=O)Nc1cccc2c1C(=O)c1c(NC(=O)CN(C)CC)cccc1C2=O`, the growth at 1 µM in assay [1] amounted to 100%. In addition, the growth at 10 µM in assay [2] stood at 101%. For the same compound, in assay [3], the growth at 100 µM was 73%. Besides, the level, % of control in assay [4] stood at 102%; in assay [5], 95%; in assay [6], 20%.
On to `COC(=O)[C@@H]1CCCN1CC(=O)Nc1cccc2c1C(=O)c1c(NC(=O)CN3CCC[C@H]3C(=O)OC)cccc1C2=O`, for which the growth at 1 µM in assay [1] stood at 88%. The growth at 10 µM in assay [2] worked out at 104%. In addition, the growth at 100 µM in assay [3] was 93%. Further, the level, % of control was found to be 87% in assay [4], 59% in assay [5] and 8% in assay [6].
With `CC(C)CNCCC(=O)Nc1cccc2c1C(=O)c1c(NC(=O)CCNCC(C)C)cccc1C2=O`, the growth at 1 µM in assay [1] came to 73%. In addition, the growth at 10 µM in assay [2] was 4%. Moreover, in assay [3], the growth at 100 µM amounted to 0%. Also, the results for the level, % of control in assay [4], in assay [5] and in assay [6] were 96%, 29% and 0%, respectively.
For the compound `O=C1c2c(O)ccc(O)c2C(=O)c2c(NCCNCCO)ccc(NCCNCCO)c21` [MITOXANTRONE], the growth at 1 µM in assay [1] was determined as 23%. Also, in assay [2], the growth at 10 µM came to 0%. Further, the growth at 100 µM in assay [3] came out at 0%. Further, the level, % of control worked out at 20% in assay [4], 9% in assay [5] and 7% in assay [6].
In the case of `CN(C)CCCNCCC(=O)Nc1cccc2c1C(=O)c1c(NC(=O)CCNCCCN(C)C)cccc1C2=O`, the growth at 1 µM in assay [1] is 122%. Besides, in assay [2], the growth at 10 µM was found to be 105%. The growth at 100 µM in assay [3] turned out to be 21%. In addition, the level, % of control in assay [4] was determined as 95%; in assay [5] it was 95%; in assay [6], 20%.
